The source made the active and inactive calls. The rule behind the calls is not given here.
What was measured:
[1] = system: Aspergillus fumigatus; test: Induction of change in PT repeat family protein level in iTRAQ114 labelled secreted fraction of drug-susceptible Aspergillus fumigatus KU80 delta-akuB at 0.12 ug/ml after 24 hrs in YPD medium by MS (MS/MS) analysis relative to control; format: functional
Summary of the method: (§1)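 Conidia at 1 × 10⁵/ml grown shaking at 37°C in YPD with or without 0.12 μg/ml caspofungin; mycelia filtered at 24 or 48 h. Secreted fraction taken from the filtrate; cell wall/plasma membrane pellet recovered after French-press lysis and a 5,000 × g spin. Proteins trypsin-digested and iTRAQ-labelled, drug vs no-drug channels at each time, then 2D LC-MS/MS. Protein ratio is the median of ratios from uniquely assigned peptides after median normalization.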

[2] = system: Aspergillus fumigatus; test: Induction of change in 60S acidic ribosomal protein P2 gene expression in drug-susceptible Aspergillus fumigatus KU80 delta-akuB at 0.12 ug/ml after 24 hrs in YPD medium by microarray analysis relative to control; format: functional
Summary of the method: (§2)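 Mycelia grown in YPD ± 0.12 μg/ml caspofungin (1 × 10⁵ conidia/ml, 37°C, shaking) and harvested at 24 or 48 h. Total RNA extracted, DNase-treated and quality-checked; 2 μg labelled per TIGR SOP M007 and hybridized to whole-genome arrays. Three independent experiments with dye flip (6 replicates); drug vs untreated fold change.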

[3] = system: Aspergillus fumigatus; test: Induction of change in 4-hydroxyphenylpyruvate dioxygenase, putative protein level in iTRAQ-116 labelled secreted fraction of drug-susceptible Aspergillus fumigatus KU80 delta-akuB at 0.12 ug/ml after 48 hrs in YPD medium by MS (MS/MS) analysis relative to control; format: functional; summary of the method: as §1
[4] = system: Aspergillus fumigatus; test: Induction of change in hypothetical gene locus AFUA_6G02310 expression in drug-susceptible Aspergillus fumigatus KU80 delta-akuB at 0.12 ug/ml after 24 hrs in YPD medium by microarray analysis relative to control; format: functional; summary of the method: as §2
[5] = system: Aspergillus fumigatus; test: Induction of change in glucosamine-fructose-6-phosphate aminotransferase protein level in iTRAQ-118 labelled cell wall fraction of drug-resistant Aspergillus fumigatus EMFR-S678P at 0.12 ug/ml after 24 hrs in YPD medium by MS (MS/MS) analysis relative to control; format: functional, organism-based
Summary of the method: (§3)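 Conidia at 1 × 10⁵/ml were grown at 37°C, shaking at 225 rpm, in YPD with or without 0.12 μg/ml caspofungin for 24 or 48 h. The culture filtrate was kept as the secreted fraction. Mycelia were lysed by French press in HEPES/glycerol/EDTA/PMSF/DTT buffer, and the 5,000 × g pellet was washed to give CW/PM. Proteins were reduced, alkylated and trypsin-digested at 37°C overnight, then iTRAQ-labelled and run by 2D LC-MS/MS. Ratios are the median of unique-peptide ratios, median-normalized, versus the no-drug control.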

[6] = system: Aspergillus fumigatus; test: Antifungal activity against drug-susceptible Aspergillus fumigatus KU80 delta-akuB assessed as reduction in colony size at 0.12 ug/ml; format: functional, organism-based
[7] = system: Aspergillus fumigatus; test: Induction of change in 60s ribosomal protein l21 protein level in iTRAQ114 labelled secreted fraction of drug-susceptible Aspergillus fumigatus KU80 delta-akuB at 0.12 ug/ml after 24 hrs in YPD medium by MS (MS/MS) analysis relative to control; format: functional; summary of the method: as §1
[8] = system: Aspergillus fumigatus; test: Antifungal activity against drug-susceptible Aspergillus fumigatus KU80 delta-akuB assessed as change in hyphal morphology by YPD medium; format: functional; conditions: read-out: MEC
Summary of the method: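 Broth microdilution per CLSI M38-A2, in triplicate, in YPD broth (2% yeast extract, 4% peptone, 4% dextrose); minimum effective concentration read as the lowest drug concentration giving a significant change in hyphal morphology visible by eye. Caspofungin dissolved in sterile water.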

[9] = system: Aspergillus fumigatus; test: Induction of change in thioredoxin TrxA protein level in iTRAQ-118 labelled cell wall fraction of drug-susceptible Aspergillus fumigatus KU80 delta-akuB at 0.12 ug/ml after 24 hrs in YPD medium by MS (MS/MS) analysis relative to control; format: functional
Summary of the method: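 Conidia (1 × 10⁵/ml) grown in YPD, 37°C, 225 rpm, ± 0.12 μg/ml caspofungin; filtrate taken as secreted fraction, French-press lysate 5,000 × g pellet as cell wall/plasma membrane. Trypsin digests 8-plex iTRAQ-labelled (drug-free channels as references), pooled, 2D-chromatography, MS/MS. Median-normalized; protein ratio = median of unique-peptide ratios, log2 normalized.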

[10] = system: Aspergillus fumigatus; test: Induction of change in BYS1 domain protein, putative protein level in iTRAQ-118 labelled cell wall fraction of drug-susceptible Aspergillus fumigatus KU80 delta-akuB at 0.12 ug/ml after 24 hrs in YPD medium by MS (MS/MS) analysis relative to control; format: functional; summary of the method: as §1
[11] = system: Aspergillus fumigatus; test: Induction of change in extracellular thaumatin domain protein, putative gene expression in drug-susceptible Aspergillus fumigatus KU80 delta-akuB at 0.12 ug/ml after 48 hrs in YPD medium by microarray analysis relative to control; format: functional; summary of the method: as §2
[12] = system: Aspergillus fumigatus; test: Induction of change in alanine aminotransferase, putative protein level in iTRAQ-116 labelled secreted fraction of drug-resistant Aspergillus fumigatus EMFR-S678P at 0.12 ug/ml after 48 hrs in YPD medium by MS (MS/MS) analysis relative to control; format: functional, organism-based; summary of the method: as §3
[13] = system: Aspergillus fumigatus; test: Induction of change in sur7 protein, putative gene expression in drug-susceptible Aspergillus fumigatus KU80 delta-akuB at 0.12 ug/ml after 24 hrs in YPD medium by microarray analysis relative to control; format: functional
Summary of the method: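 Mycelia grown from 1 × 10⁵ conidia/ml in YPD at 37°C, 225 rpm, with or without 0.12 μg/ml caspofungin. Total RNA extracted, DNase-treated; 2 μg labelled per TIGR SOP M007 for whole-genome array hybridization. Three independent experiments with dye flip (6 replicates); >2-fold change deemed significant.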

[14] = system: Aspergillus fumigatus; test: Induction of change in GNAT family acetyltransferase, putative protein level in iTRAQ-118 labelled cell wall fraction of drug-resistant Aspergillus fumigatus EMFR-S678P at 0.12 ug/ml after 24 hrs in YPD medium by MS (MS/MS) analysis relative to control; format: functional, organism-based; summary of the method: as §3
[15] = system: Aspergillus fumigatus; test: Antifungal activity against drug-resistant Aspergillus fumigatus EMFR-S678P assessed as change in hyphal morphology by RPMI medium; format: functional; conditions: read-out: MEC
Summary of the method: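 CLSI M38-A2 broth microdilution, run in triplicate in RPMI or YPD medium as the line specifies. Caspofungin was dissolved in sterile water. The minimum effective concentration (MEC) was the lowest concentration giving a significant change in hyphal morphology visible to the eye.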

[16] = system: Aspergillus fumigatus; test: Induction of change in glucosamine-fructose-6-phosphate aminotransferase protein level in iTRAQ-118 labelled cell wall fraction of drug-resistant Aspergillus fumigatus EMFR-S678P at 0.12 ug/ml after 48 hrs in YPD medium by MS (MS/MS) analysis relative to control; format: functional; summary of the method: as §3
[17] = system: Aspergillus fumigatus; test: Induction of change in conserved hypothetical gene expression in drug-susceptible Aspergillus fumigatus KU80 delta-akuB at 0.12 ug/ml after 24 hrs in YPD medium by microarray analysis relative to control; format: functional; summary of the method: as §2
[18] = system: Aspergillus fumigatus; test: Induction of change in BYS1 domain protein, putative protein level in iTRAQ-118 labelled cell wall fraction of drug-resistant Aspergillus fumigatus EMFR-S678P at 0.12 ug/ml after 24 hrs in YPD medium by MS (MS/MS) analysis relative to control; format: functional, organism-based; summary of the method: as §3

SMILES: CC[C@H](C)C[C@H](C)CCCCCCCCC(=O)N[C@H]1C[C@@H](O)[C@@H](NCCN)NC(=O)[C@@H]2[C@@H](O)CCN2C(=O)[C@H]([C@H](O)CCN)NC(=O)[C@H]([C@H](O)[C@@H](O)c2ccc(O)cc2)NC(=O)[C@@H]2C[C@@H](O)CN2C(=O)[C@H]([C@@H](C)O)NC1=O [CASPOFUNGIN]
- fold change (FC) [1]: -3.5
- fold change (FC) [2]: 4.3
- fold change (FC) [3]: >-16
- fold change (FC) [4]: 3.8
- Activity [5]: inactive
- Activity [6]: Active
- fold change (FC) [7]: -1
- minimal effective concentration [8]: 0.19 µg/mL
- fold change (FC) [9]: -3.2
- fold change (FC) [10]: -2.3
- fold change (FC) [11]: -11.2
- Activity [12]: inactive
- fold change (FC) [13]: -5.2
- Activity [14]: inactive
- minimal effective concentration [15]: > 16 µg/mL
- fold change (FC) [16]: -1.07
- fold change (FC) [17]: 15.2
- Activity [18]: inactive

Source: ChEMBL document CHEMBL1687827, “Profiling the Aspergillus fumigatus proteome in response to caspofungin” (2011)
